Assay results from ChEMBL document CHEMBL4270666, “Development of Dihydrodibenzooxepine Peroxisome Proliferator-Activated Receptor (PPAR) Gamma Ligands of a Novel Binding Mode as Anticancer Agents: Effective Mimicry of Chiral Structures by Olefinic E/ Z-Isomers” (J Med Chem, 2018).
Active and inactive are the calls of the source. No cut-off for these calls is given here.

Assays:
[1] = molecular target: T1, Peroxisome proliferator-activated receptor gamma (Homo sapiens, UniProt P37231); assay: Transactivation of GAL4-fused human PPARgamma transfected in HEK293BENA cells after 24 hrs by steady glo-luciferase reporter gene assay; format: cell-based
T1 sequence (P37231 whole entry): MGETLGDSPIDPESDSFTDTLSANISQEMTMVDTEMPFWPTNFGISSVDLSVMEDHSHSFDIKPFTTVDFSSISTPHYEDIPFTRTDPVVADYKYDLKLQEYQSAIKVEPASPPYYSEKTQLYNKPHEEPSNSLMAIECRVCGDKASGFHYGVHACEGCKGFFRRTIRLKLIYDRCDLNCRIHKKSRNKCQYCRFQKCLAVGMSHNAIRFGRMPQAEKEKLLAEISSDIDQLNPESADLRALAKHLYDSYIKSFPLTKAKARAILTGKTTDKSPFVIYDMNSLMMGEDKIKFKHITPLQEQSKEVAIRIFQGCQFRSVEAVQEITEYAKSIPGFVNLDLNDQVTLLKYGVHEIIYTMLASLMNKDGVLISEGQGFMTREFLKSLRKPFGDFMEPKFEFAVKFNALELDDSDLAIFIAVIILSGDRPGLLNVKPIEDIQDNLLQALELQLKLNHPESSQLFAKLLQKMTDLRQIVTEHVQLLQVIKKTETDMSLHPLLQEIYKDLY

Mus musculus = organism: Mus musculus; assay: Antidiabetic activity in db/db diabetic mouse model assessed as reduction in blood glucose levels relative to vehicle-treated control; format: functional; set-up: scale not given: the % may be the effect or the level left
[2] = molecular target: T1, Peroxisome proliferator-activated receptor gamma; assay: Transactivation of PPARgamma (unknown origin) transfected in human DRO cells after 24 hrs by dual luciferase reporter gene assay; format: cell-based
[3] = Inhibition of cologenic growth of human DRO cells at 1 nM after 2 weeks by soft agar assay relative to control; format: functional; details: 336 h
[4] = molecular target: T2, Peroxisome proliferator-activated receptor gamma (Homo sapiens) (UniProt P37231); assay: Agonist activity at PPARgamma in human MKN45 cells assessed as cell differentiation at 30 nM after 5 days by Hoechst 33342 staining-based assay relative to control
T2 sequence (whole entry): T1 sequence (P37231 whole entry)
Method in brief: (§1)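 MKN45 cells grown in RPMI1640 with 10% FBS, penicillin/streptomycin, 37 °C, 5% CO2; seeded 2500 cells/well, exposed to compound (1-1000 nM, N = 3 per concentration) for 5 days. Hoechst 33342 nuclear stain, imaged; nuclear areas above 1,015.58 μm2 counted as aggregated clusters; aggregated-cluster area over total cell area gives aggregation rate, normalized to a reference agonist's maximum; EC50 at half-maximal activity.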

[5] = molecular target: T2, Peroxisome proliferator-activated receptor gamma (Homo sapiens); assay: Transactivation of PPARgamma in human MKN45 cells assessed as increase in angptl4 gene expression at 10 to 100 nM after 72 hrs by quantitative PCR analysis; format: cell-based
Method in brief: (§2)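 MKN45 cells treated with compound for 72 h (N = 3 per concentration); cells washed in cold PBS, total RNA isolated, transcript levels measured by quantitative PCR and corrected to GAPDH; fold-induction expressed relative to control/baseline.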

[6] = molecular target: T2, Peroxisome proliferator-activated receptor gamma (Homo sapiens); assay: Transactivation of PPARgamma in human MKN45 cells assessed as increase in adfp gene expression at 10 to 100 nM after 72 hrs by quantitative PCR analysis; format: cell-based; method in brief: as §2
[7] = molecular target: T2, Peroxisome proliferator-activated receptor gamma (Homo sapiens); assay: Agonist activity at PPARgamma in human MKN45 cells assessed as cell differentiation at 100 nM after 5 days by Hoechst 33342 staining-based assay; method in brief: as §1
[8] = molecular target: T2, Peroxisome proliferator-activated receptor gamma (Homo sapiens); assay: Transactivation of PPARgamma in human MKN45 cells assessed as decrease in vimentin gene expression at 10 to 100 nM after 72 hrs by quantitative PCR analysis; format: cell-based; method in brief: as §2

Structure (SMILES)	EC50 [1]	further results
CCCc1nc(-c2ccccc2)cn1Cc1ccc2c(c1)COc1ccccc1/C2=C(\C)c1noc(=O)[nH]1	151 nM	–
CCCc1nc2c(C(=O)NCCO)cccc2n1Cc1ccc2c(c1)COc1ccccc1/C2=C(\C)c1noc(=O)[nH]1	57 nM	–
CCCCCS(=O)(=O)NC(=O)c1ccc2nc(C)n(Cc3ccc(Cl)cc3Cl)c2c1 [ATX08-001]	163 nM	–
CCCc1nc2c(CO)cccc2n1Cc1ccc2c(c1)COc1ccccc1/C2=C(\C)c1noc(=O)[nH]1	33 nM	–
O=S(=O)(Nc1cc(Cl)c(Oc2cnc3ccccc3c2)c(Cl)c1)c1ccc(Cl)cc1Cl [INT131]	–	Activity (Mus musculus): 60%
CCCc1nc2ccccc2n1Cc1ccc2c(c1)COc1ccccc1/C2=C(\C)c1noc(=O)[nH]1	2.7 nM	–
CCCc1nc2c(NS(C)(=O)=O)cccc2n1Cc1ccc2c(c1)COc1ccccc1/C2=C(\C)c1noc(=O)[nH]1	166 nM	–
Cc1cc(Oc2ccc3nc(COc4ccc(CC5SC(=O)NC5=O)cc4)n(C)c3c2)cc(C)c1N (configuration not stated) [EFATUTAZONE]	–	EC50 [2]: 1 nM; inhibition at 0.001 µM [3]: 63%
CCc1nc2c(C)cc(C)nc2n1Cc1ccc2c(c1)COc1ccccc1/C2=C(\C)c1noc(=O)[nH]1	84 nM	–
CCc1nc2c(C)cc(C)nc2n1Cc1ccc2c(c1)CCc1ccccc1/C2=C(\C)c1noc(=O)[nH]1	177 nM	–
CCCc1nc(-c2ccncc2)cn1Cc1ccc2c(c1)COc1ccccc1/C2=C(\C)c1noc(=O)[nH]1	593 nM	–
CCCc1nc2c(C)cccc2n1Cc1ccc2c(c1)COc1ccccc1/C2=C(\C)c1noc(=O)[nH]1	–	Activity [4]: 94%; Activity [5]: Active; Activity [6]: Active; Activity [7]: Active; Activity [8]: Active
